pEC50: −log10 of the molar value.
Target: Cannabinoid receptor 2 (Homo sapiens, UniProt P34972)
Test: Agonist activity at human recombinant CB2 receptor expressed in HEK293 cells coexpressing Galphaq/o5 assessed as calcium mobilization by FLIPR assay
Procedure, shortened: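 HEK cells stably coexpressing human CB2 and chimeric Gαq/o5 were seeded at 75 000 cells/well the day before and loaded with no-wash calcium dye. Mean ± SEM, ≥3 experiments in duplicate.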

Chain of Cannabinoid receptor 2 (P34972 whole entry): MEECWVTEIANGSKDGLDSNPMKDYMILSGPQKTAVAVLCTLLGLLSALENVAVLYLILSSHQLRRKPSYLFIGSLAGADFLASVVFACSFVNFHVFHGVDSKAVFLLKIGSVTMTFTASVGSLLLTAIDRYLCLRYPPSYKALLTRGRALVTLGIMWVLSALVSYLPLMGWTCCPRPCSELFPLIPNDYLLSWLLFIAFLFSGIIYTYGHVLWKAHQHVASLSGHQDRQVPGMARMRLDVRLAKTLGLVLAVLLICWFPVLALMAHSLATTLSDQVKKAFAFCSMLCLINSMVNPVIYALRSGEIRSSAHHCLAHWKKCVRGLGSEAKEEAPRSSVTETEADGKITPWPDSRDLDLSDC

Work on `CN1CCCCC1Cn1cc(C(=O)c2cc([N+](=O)[O-])ccc2I)c2ccccc21` (stereo unspecified) [3-[(2-iodo-5-nitrophenyl)carbonyl]-1-[(1-methylpiperidin-2-yl)methyl]-1H-indole] yielded a pEC50 of under 5.00.

— BindingDB's records for doi:10.1021/jm901214q (Abbott Laboratories, 2010)
